System: MS2 coat protein
Assay: apparent Kd, MS2 coat protein; higher = weaker binding; RNA-MaP array; tryptophan 2.4 mM where present
Outline: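 Binding was read on Illumina sequencing-chip clusters where stalled E. coli RNA polymerase had transcribed each design. A titration of SNAP-549-labelled MS2 coat protein began at 0.7 or 1.5 nM and doubled to 3 µM, once without ligand and once with constant ligand, in 100 mM Tris-HCl pH 7.5, 80 mM KCl, 4 mM MgCl2, BSA, DTT, yeast tRNA and Tween-20. The apparent Kd is the median of filtered per-cluster binding-curve fits, based on green signal normalised to red-channel RNA signal and control-cluster median Fmax.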

[1] = designed as: OFF switch for tryptophan, no ligand
[2] = ligand present: tryptophan, designed as: OFF switch for tryptophan
[3] = designed as: ON switch for tryptophan, no ligand
[4] = ligand present: tryptophan, designed as: ON switch for tryptophan

Sequence | apparent Kd [1] [nM] | apparent Kd [2] [nM] | apparent Kd [3] [nM] | apparent Kd [4] [nM]
AACAGUUGGUCGGCCGCCACUACAUGAGGAUCACCCAUGUAGCGCGUUCUGCUCCAGGGCUCAUCUAGGACCGGGACACGAGUGU | 15.1 | 16 | – | –
GGUAUGUAUUCGGAAACGAAUGCAUACCAACGAGGACCGGUACGGCCGCCACUCGCCGUCCUCAAACAUGAGGAUCACCCAUGUA | 25.9 | 68.5 | – | –
GGUACAUGAGGAUCACCCAUGUAUUAGUGCCGAGGACCGGUACGGCCGCCACUCGCUUCACAUGAGGAUCACCCAUGUGUCACAG | – | – | 32 | 40.8
CUACAUUUGUAGAAACCGGUCAACAAUAAUCGAGGACCGGUACGGCCGCCACUCGUAUAAUUUUAUACAUGAGGAUCACCCAUGU | – | – | 13.5 | 13.4
UCGGAGAAGUCGGCCGCCACUGAACUCUUGUUCUACAUGAGGAUCACCCAUGUUCCUUUGUUUAACAGGACCGGGACUUAUACGA | – | – | 224 | 96.3
GGCAAGCGAGACAUGAGGAUCACCCAUGUUCGAGGACCGGUACGGCCGCCACUCGGUGGACUCAUGGUAAAGCCGGUGAGCCAAA | – | – | 34.6 | 74.3
CUGUACAUCUCGGCCGCCACUGCAACAUGUACACAUGGACAUGUACAUGAGGAUCACCCAUGUGGCAGGACCGGGAGGUGUGCAG | – | – | 192 | 26.5
AUAUAUACAUGAGGAUCACCCAUGUUAUUUCGAGGACCGGUACGGCCGCCACUCGAUAGAGUAGAAGUAAAUUUUGAUUCAUGUA | – | – | 20.6 | 18.1
AGCGUUCGGUUUAUGCCGGACAAUGGGUGACGAGGACCGGUACGGCCGCCACUCGGGCGCCCGGUUACAUGAGGAUCACCCAUGU | – | – | 258 | 30.1
CACGAAAGAUCGGCCGCCACUCAUGUAGCUUACAUGAGGAUCACCCAUGUAUUUUCUUUCUUUUAGAGGACCGGGAUCGAGCGUG | – | – | 37.4 | 19.2
ACAGGUACGCCUAUUAAAAUAAAACACCUACGAGGACCGGUACGGCCGCCACUCGGGUGACAUGAGGAUCACCCAUGUGGCUAAA | – | – | 394 | 155
CACGAAAGAUCGGCCGCCACUAUUUGAUGUGUUCUUUCACAUGAGGAUCACCCAUGUUCUUAUUAUAGGACCGGGAUUGAGCGUG | 83.8 | 64.3 | – | –
AAUGUAUGGCACAUGAGGAUCACCCAUGUGCGAGGACCGGUACGGCCGCCACUCGGUCGGUGGUUAAUGAAGCUAUACAUUAAUG | 40 | 57.7 | – | –
UAAUGCAGGUCGGCCGCCACUACACACAUGAGGAUCACCCAUGUAGUUACUGGGUGAAGUGGCAGUAGGACCGGGACCUGCAUAA | – | – | 419 | 516
GGGCGCGUGGACUGGCGUGCUCCGCUCCGUCGAGGACCGGUACGGCCGCCACUCGACAUGAGGAUCACCCAUGUGUGAGCUCGCG | 152 | 474 | – | –
CACGAAAGAUCGGCCGCCACUAAUCUAUGUGUACUAGCACAUGAGGAUCACCCAUGUUCUUGCGUUAGGACCGGGAUUGAGCGUG | 22.2 | 18.8 | – | –
AACAUGAGCACGGCCGCCACUCCAUGAACAUGAGGAUCACCCAUACACAUGAGGAUCACCCAUGUGAGGACCGGGUGUCCAUGUG | 13.3 | 56.6 | – | –
UACUUGCUGACGGCCGCCACUAGAACAUGAGGAUCACCCAUGUAUCUAGUGGCAAUCCUCAUGACUAGGACCGGGUCAGCAAGAU | 9.71 | 9.56 | – | –
GUAUAUUGAAAACAAUAUACAGUGGGUGAACGAGGACCGGUACGGCCGCCACUCGGACAUGAGGAUCACCCAUGUCCAUGUGAAA | 17 | 35.2 | – | –
CGAUAUAAGACGGCCGCCACUAUUAUGUAACAAAAUAAACAUGAGGAUCACCCAUGUACAUGGGAUAGGACCGGGUCCAAUAACG | – | – | 112 | 58.2
AAUGUAUGGCACAUGAGGAUCACCCAUGUGCGAGGACCGGUACGGCCGCCACUCGGUCCUGGAUUCUUAUUACUAUACAUUAAUG | 14.5 | 16.7 | – | –
UACUUGCUGACGGCCGCCACUAGAACAUGAGGAUCACCCAUGUACCCGGUCCUACAUGGGAUGACUAGGACCGGGUCAGCAAGAU | 40.9 | 141 | – | –
CUACAUUUGUAGAAACCGGUCACCAUUACUCGAGGACCGGUACGGCCGCCACUCGUGUCAUGUGAUACAUGAGGAUCACCCAUGU | – | – | 22 | 23.1
GGUUACUCUACGGCCGCCACUGUAAUGUAAAGAUACCUGUACAUGACAUGAGGAUCACCCAUGUACAGGACCGGGUAGUGUAACC | – | – | 237 | 48.1
GGUACAUGAGGAUCACCCAUGUAUUAGUGCCGAGGACCGGUACGGCCGCCACUCGCUUCACAUGAGGAUCACCCAUGUGUCACUG | – | – | 29.8 | 39.8
CAAAUAAGAACAAACAAAUAACGGUUUUCGCGAGGACCGGUACGGCCGCCACUCGUGUGAAAUAACACAUGAGGAUCACCCAUGU | – | – | 36.1 | 20.6

From the EternaBench riboswitch data
